{"data": "Experimental data collected from several papers", "cell line": "CCRF-CEM", "read-out": "cell growth or viability", "note": "Compare with care: the assays were run in different laboratories."}
{"Compound": "O=C1NCCc2[nH]c(-c3ccncc3)cc21", "IC50 [µM]": 2.5}
{"Compound": "COc1ccccc1C(=O)c1cc2c(-c3ccccc3)c(OC)ccc2o1", "time": "72 h", "IC50 [µM]": "> 50"}
{"Compound": "O=C(CN1C(=O)SC(=Cc2ccccc2)C1=O)Nc1ccc(F)cc1F", "technique": "MTT", "time": "48 h", "IC50 [µM]": 32.3}
{"Compound": "COC(=O)c1cc(-c2cc(OC)ccc2OC)sc1N", "time": "48 h", "IC50 [µM]": 30}
{"Compound": "COc1ccc(/C=C\\c2cc(OC)c(OC)c(OC)c2)cc1O", "time": "72 h", "IC50 [µM]": 0.0018}
{"Compound": "O=C1C(=Cc2ccccc2)CN(C(=O)C=CC=CC(=O)N2CC(=Cc3ccccc3)C(=O)C(=Cc3ccccc3)C2)CC1=Cc1ccccc1", "time": "72 h", "IC50 [µM]": 39.2}
{"Compound": "CCOC(=O)c1cc(CCc2ccccc2OC)sc1N", "time": "48 h", "IC50 [µM]": 20}
{"Compound": "CCC[C@H](Nc1nc(-c2ccc(NC(=O)NCC)c(OC)c2)ncc1C)c1cccnc1", "technique": "fluorescence", "time": "72 h", "IC50 [µM]": 0.0036}
{"Compound": "N#Cc1cc(CCc2ccccc2)sc1N", "time": "48 h", "IC50 [µM]": 32}
{"Compound": "CC(=O)O[C@H]1C(=O)[C@@]2(C)[C@H]([C@H](OC(=O)c3ccccc3)[C@]3(O)C[C@H](OC(=O)[C@H](O)[C@@H](NC(=O)c4ccccc4)c4ccccc4)C(C)=C1C3(C)C)[C@]1(OC(C)=O)CO[C@@H]1C[C@@H]2O", "technique": "MTT", "time": "48 h", "IC50 [µM]": 0.31}
{"Compound": "COc1cccc(C(=O)c2cc3c(-c4ccccc4)c(O)ccc3o2)c1", "time": "72 h", "IC50 [µM]": 35}
{"Compound": "O=C(CN1C(=O)SC(=Cc2ccccc2)C1=O)Nc1nc2c(Cl)cccc2s1", "technique": "MTT", "time": "48 h", "IC50 [µM]": 35.1}
{"Compound": "O=C1C(=Cc2ccccc2)CN(C(=O)CC(=O)N2CC(=Cc3ccccc3)C(=O)C(=Cc3ccccc3)C2)CC1=Cc1ccccc1", "time": "72 h", "IC50 [µM]": 0.2}
{"Compound": "COc1cc(OC)cc(C(=O)c2cc3c(-c4ccccc4)c(OC)ccc3o2)c1", "time": "72 h", "IC50 [µM]": "> 50"}
{"Compound": "O=C1C(=Cc2ccccc2)CN(C(=O)CCCCCCC(=O)N2CC(=Cc3ccccc3)C(=O)C(=Cc3ccccc3)C2)CC1=Cc1ccccc1", "time": "72 h", "IC50 [µM]": 2.28}
{"Compound": "CCOC(=O)c1c(N)sc(CCc2cc(OC)ccc2OC)c1C(=O)OCC", "time": "48 h", "IC50 [µM]": 20}
{"Compound": "O=C(CN1C(=O)SC(=Cc2ccc(F)cc2)C1=O)Nc1cccc(C(F)(F)F)c1", "technique": "MTT", "time": "48 h", "IC50 [µM]": 30.1}
{"Compound": "COC(=O)c1cc(CCc2cc(OC)ccc2OC)sc1N", "time": "48 h", "IC50 [µM]": 1.4}
{"Compound": "COc1cccc2c1C(=O)c1c(O)c3c(c(O)c1C2=O)C[C@@](O)(C(=O)CO)C[C@@H]3O[C@H]1C[C@H](N)[C@H](O)[C@H](C)O1", "technique": "resazurin", "time": "72 h", "IC50 [µM]": 0.01}
{"Compound": "COc1ccc(C(=O)c2cc3c(-c4ccccc4)c(O)ccc3o2)cc1", "time": "72 h", "IC50 [µM]": 0.88}
{"Compound": "COc1ccc(OC)c(-c2cc(C#N)c(N)s2)c1", "time": "48 h", "IC50 [µM]": 12}
{"Compound": "O=C(CN1C(=O)SC(=Cc2ccc(F)cc2)C1=O)Nc1ccc(Cl)cc1C(F)(F)F", "technique": "MTT", "time": "48 h", "IC50 [µM]": 38}
